Activity calls are given as the source filed them. The rule behind the calls is not given here.
Assays:
Mus musculus [1] = test: In-vivo binding affinity to GlyT1 in mouse assessed as target occupancy in forebrains dosed intraperitoneally using [3H]N-methyl-SSR504734 as radioligand after 1 hr by liquid scintillation counting method; assay type: functional; settings: ip
Outline: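 Mice dosed i.p. at several doses; forebrain homogenates then tested ex vivo for binding of a GlyT1 radioligand to give target occupancy, with ED50 for 50% occupancy estimated across the dose range.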

[2] = molecular target: Voltage-gated inwardly rectifying potassium channel KCNH2 (Homo sapiens, UniProt Q12809); test: Inhibition of human ERG
Sequence of Voltage-gated inwardly rectifying potassium channel KCNH2 (Q12809 whole entry): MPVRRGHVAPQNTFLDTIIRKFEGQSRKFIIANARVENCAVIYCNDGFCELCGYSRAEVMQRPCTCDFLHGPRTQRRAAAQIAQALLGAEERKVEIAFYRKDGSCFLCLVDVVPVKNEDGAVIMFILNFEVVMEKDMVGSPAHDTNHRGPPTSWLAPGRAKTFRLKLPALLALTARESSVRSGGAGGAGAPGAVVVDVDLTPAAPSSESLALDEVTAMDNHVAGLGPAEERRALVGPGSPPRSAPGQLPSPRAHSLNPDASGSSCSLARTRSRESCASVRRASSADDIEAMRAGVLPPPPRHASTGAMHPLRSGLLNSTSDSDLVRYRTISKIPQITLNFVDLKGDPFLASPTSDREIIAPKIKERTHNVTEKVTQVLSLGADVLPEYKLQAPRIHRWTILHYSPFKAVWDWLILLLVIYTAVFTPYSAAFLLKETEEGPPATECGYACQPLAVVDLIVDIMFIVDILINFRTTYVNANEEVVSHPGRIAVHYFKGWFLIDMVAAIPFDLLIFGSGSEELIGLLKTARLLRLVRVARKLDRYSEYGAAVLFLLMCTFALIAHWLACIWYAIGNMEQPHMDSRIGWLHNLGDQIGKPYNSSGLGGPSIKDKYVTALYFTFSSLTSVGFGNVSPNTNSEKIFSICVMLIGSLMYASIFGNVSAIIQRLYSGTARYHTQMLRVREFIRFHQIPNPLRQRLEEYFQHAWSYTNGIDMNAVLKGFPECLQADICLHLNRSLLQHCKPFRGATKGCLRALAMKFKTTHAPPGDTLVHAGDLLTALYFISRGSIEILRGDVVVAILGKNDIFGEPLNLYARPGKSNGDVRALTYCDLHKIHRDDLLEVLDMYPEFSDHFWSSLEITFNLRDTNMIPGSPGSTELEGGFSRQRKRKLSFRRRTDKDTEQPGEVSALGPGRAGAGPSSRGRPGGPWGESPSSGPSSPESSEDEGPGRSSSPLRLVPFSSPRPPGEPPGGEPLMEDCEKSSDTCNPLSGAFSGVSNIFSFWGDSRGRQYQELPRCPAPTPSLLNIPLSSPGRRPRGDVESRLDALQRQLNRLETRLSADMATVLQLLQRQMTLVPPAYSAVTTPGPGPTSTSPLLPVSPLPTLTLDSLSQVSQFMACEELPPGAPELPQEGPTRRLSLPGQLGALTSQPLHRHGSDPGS

[3] = fCmax in Sprague-Dawley rat brain at 2 mg/kg, ip measured after 8 to 24 hrs by LC-MS/MS method; assay type: ADME, organism-based; settings: in vivo
[4] = Clearance in rat liver microsomes at 0.5 uM incubated up to 30 mins in presence of NADPH by LC-MS/MS method; assay type: ADME, microsome; settings: read-out: CLH
[5] = molecular target: T1, Sodium- and chloride-dependent glycine transporter 1 (Homo sapiens, UniProt P48067); test: Displacement of [3H]N-Methyl-SSR504734 from human GlyT1c expressed in cell membranes incubated for 1 hr by liquid scintillation spectrometry
T1 sequence (P48067 whole entry): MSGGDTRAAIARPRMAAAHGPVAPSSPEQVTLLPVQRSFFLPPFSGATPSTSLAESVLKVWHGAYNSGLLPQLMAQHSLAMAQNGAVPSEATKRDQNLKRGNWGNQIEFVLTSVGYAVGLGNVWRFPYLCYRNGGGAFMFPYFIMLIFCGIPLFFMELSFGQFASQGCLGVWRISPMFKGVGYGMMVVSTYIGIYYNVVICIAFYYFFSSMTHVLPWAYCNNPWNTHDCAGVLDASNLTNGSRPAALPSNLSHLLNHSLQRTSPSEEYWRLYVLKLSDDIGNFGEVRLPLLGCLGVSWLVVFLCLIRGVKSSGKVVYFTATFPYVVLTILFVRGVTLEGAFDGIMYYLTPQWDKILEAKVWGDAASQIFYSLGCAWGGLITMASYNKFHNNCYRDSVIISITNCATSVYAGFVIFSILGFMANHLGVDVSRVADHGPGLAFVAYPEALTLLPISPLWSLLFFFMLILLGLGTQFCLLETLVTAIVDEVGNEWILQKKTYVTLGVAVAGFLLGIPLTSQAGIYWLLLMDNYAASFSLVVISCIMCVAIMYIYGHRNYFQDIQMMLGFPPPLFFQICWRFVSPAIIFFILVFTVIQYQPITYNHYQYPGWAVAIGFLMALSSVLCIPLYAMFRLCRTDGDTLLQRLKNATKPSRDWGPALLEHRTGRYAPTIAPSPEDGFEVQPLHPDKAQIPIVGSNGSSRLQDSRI

[6] = Efflux ratio in MDCK2-MDR1 cells at 1 uM incubated fro 1 hr by LC-MS/MS method; assay type: ADME, cell-based, Canis lupus familiaris; settings: dog, MDCK-MDR1
[7] = Clearance in human liver microsomes at 0.5 uM incubated up to 30 mins in presence of NADPH by LC-MS/MS method; assay type: ADME, microsome; settings: read-out: CLH
[8] = Drug level in Sprague-Dawley rat brain at 0.2 mg/kg, ip measured after 8 to 24 hrs by LC-MS/MS method; assay type: ADME, organism-based; settings: in vivo, read-out: Drug uptake
[9] = molecular target: T2, Sodium- and chloride-dependent glycine transporter 1 (Homo sapiens) (UniProt P48067); test: Inhibition of GlyT1c (unknown origin) expressed in Xenopus laevis oocytes clamped at -60 mV assessed as reduction in 3000 uM glycine-induced membrane currents at 300 nM pre-treated with glycine for 1 min followed by compound dosing for 3 mins by two-electrode voltage clamp assay; assay type: cell-based
T2 sequence (whole entry): T1 sequence (P48067 whole entry)
Outline: (§1)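 Oocytes expressing GlyT1c were stimulated with 10 µM or 3000 µM glycine to evoke transporter current. Compound at 300 nM was added to the glycine solution, and % inhibition of the current was calculated. Mode of inhibition was judged by comparing inhibition at the two glycine levels. Data are mean ± SD, N>4 oocytes.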

[10] = molecular target: T2, Sodium- and chloride-dependent glycine transporter 1 (Homo sapiens); test: Non-competitive inhibition of GlyT1c (unknown origin) expressed in Xenopus laevis oocytes clamped at -60 mV assessed as reduction in glycine-induced membrane currents at 300 nM pre-treated with glycine for 1 min followed by compound dosing for 3 mins by two-electrode voltage clamp assay; assay type: cell-based; outline: as §1
[11] = molecular target: T2, Sodium- and chloride-dependent glycine transporter 1 (Homo sapiens); test: Inhibition of GlyT1c (unknown origin) expressed in Xenopus laevis oocytes clamped at -60 mV assessed as reduction in 10 uM glycine-induced membrane currents at 300 nM pre-treated with glycine for 1 min followed by compound dosing for 3 mins by two-electrode voltage clamp assay; assay type: cell-based; outline: as §1
[12] = Oral bioavailability in Sprague-Dawley rat at measured after 8 to 24 hrs by LC-MS/MS method; assay type: ADME, organism-based; settings: in vivo
Mus musculus [13] = test: Reversal of L687,414-induced hyperlocomotion in mouse at 0.3 to 3 mg/kg, ip dosed 120 mins before test followed by L687,414 dosing for 15 mins before test and measured after 60 mins by Wilcoxon-Mann-Whitney test; assay type: functional
Outline: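 Non-habituated mice received test agent (0.3, 1.0, 3.0 mg/kg) or vehicle i.p. 120 min before test, then 50 mg/kg L-687,414 or vehicle i.p. 15 min before test; locomotor activity recorded for 60 min; n=8 mice per group, mean ± SEM; Mann-Whitney and Dunn's multiple comparisons tests.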

[14] = Oral bioavailability in dog; assay type: ADME, organism-based, Canis lupus familiaris; settings: in vivo
[15] = Solubility in water; assay type: physicochemical
[16] = Permeability in MDCK2-MDR1 cells at 1 uM incubated fro 1 hr by LC-MS/MS method; assay type: ADME, cell-based, Canis lupus familiaris; settings: dog, MDCK-MDR1; read-out: permeability

| fCmax [3] | microsomal CLint at 0.5 µM [4] | Ki [5] | efflux ratio at 1 h, 1 µM [6] | microsomal CLint at 0.5 µM [7] | concentration [8] | inhibition [9] | inhibition [10] | inhibition [11] | bioavailability [12] | bioavailability [14] | solubility [15] | Papp at 1 h, 1 µM [16] | Structure (SMILES) | ED50 (Mus musculus [1]) | IC50 [2] | ED50 (Mus musculus [13]) | inhibition (Mus musculus [13]) |
| --- | --- | --- | --- | --- | --- | --- | --- | --- | --- | --- | --- | --- | --- | --- | --- | --- | --- |
| 18.7 nM | 85 µL/min/mg | 0.9 nM | 1.7 | < 23 µL/min/mg | 0.9 nM |  |  |  |  |  |  |  | O=S(=O)(CC1CC1)NC1CN(c2ccc3c(c2)[C@@H](Cc2ccccc2)[C@@H](N2CCC2)CC3)C1 | 0.2 mg/kg | 4400 nM |  |  |
|  |  | 47 nM |  |  |  | 95% | Active | 67% |  |  |  |  | C[C@H](Oc1ccc(S(C)(=O)=O)cc1C(=O)N1CCN(c2ncc(C(F)(F)F)cc2F)CC1)C(F)(F)F [BITOPERTIN] |  |  |  |  |
| 2 nM | 55 µL/min/mg | 0.8 nM | 12 | 10 µL/min/mg |  | 39% |  | 97% | 17% | 75% | > 1000 µg/mL | 22 ×10⁻⁶ cm/s | Cn1cnc(S(=O)(=O)NCCOc2ccc3c(c2)[C@@H](Cc2ccccc2)[C@@H](N2CCC2)CC3)c1 | 1.4 mg/kg | 15000 nM | 0.8 mg/kg | Dose-dependent effect |

Source: ChEMBL document CHEMBL4145681, “Discovery of Novel Aminotetralines and Aminochromanes as Selective and Competitive Glycine Transporter 1 (GlyT1) Inhibitors” (J Med Chem, 2018)
